aDG glyco up = alpha-DG glycosylation activation; Pro5-aDG cells, alpha-DG glycosylation AlphaScreen (IIH6); 0% Pro5, 100% B10-LARGE cell signal; actives 0.22% (n = 360,000); activation, % at 10 µM; AID 624168;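 active = activation of at least 8% versus controls, or a plate z-score of at least 8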;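 also: Pro5 are CHO cells carrying HIG-tagged alpha-DG that lacks glycosylation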
Tn7 DDE FP = disrupts Tn7 cyclic peptide binding to fibrin D-Dimer-E complex; P02675; FP displacement of FITC-Tn7 peptide from fibrin DD(E); 0% = median of compound wells per plate; inhibition, % at 8.3 µM; actives 0.13% (n = 370,000);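 active = inhibition above the mean of compounds falling within the control limits plus 3 SD of them, cut at about 14% in these data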;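 also: 0% = plate median of compound wells and 100% = 10 µM Aha-Tn7 peptide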
Target sequence (P02675 whole entry, looked up): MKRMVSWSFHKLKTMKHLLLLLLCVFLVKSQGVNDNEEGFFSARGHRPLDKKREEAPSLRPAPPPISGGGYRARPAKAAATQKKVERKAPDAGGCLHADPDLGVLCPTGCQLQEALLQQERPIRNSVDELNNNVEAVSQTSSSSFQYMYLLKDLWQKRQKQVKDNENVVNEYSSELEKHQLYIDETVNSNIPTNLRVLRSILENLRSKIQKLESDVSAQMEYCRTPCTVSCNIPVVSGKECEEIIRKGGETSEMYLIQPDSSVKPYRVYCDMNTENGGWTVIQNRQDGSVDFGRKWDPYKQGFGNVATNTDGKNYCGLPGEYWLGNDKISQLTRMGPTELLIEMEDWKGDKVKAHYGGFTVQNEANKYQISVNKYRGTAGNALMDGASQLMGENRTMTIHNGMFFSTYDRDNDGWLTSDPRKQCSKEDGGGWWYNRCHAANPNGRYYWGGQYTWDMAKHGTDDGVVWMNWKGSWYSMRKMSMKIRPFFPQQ
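Assay system: human fibrin DD(E). Input: DD(E) 2 µM final. Medium: Tris buffer with calcium and detergent, pH 7.8. Compound dosing: single point at 8.3 µM. Timing: 10 min plus 3 h, room temperature. Technique: fluorescence polarization of the labelled Tn7 tracer. Read-out: percent inhibition. Replicates: singlicate testing.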
DDE Tn6 FP inh = disrupts Tn6 cyclic peptide binding to fibrin D-Dimer-E complex | actives 0.21% (n = 370,000) | inhibition, % at 8.3 µM | P02675 | Fibrin DD(E) TRITC-Tn6 fluorescence polarization displacement | AID 720509;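 active = inhibition above a per-campaign cutoff: mean of compounds within control limits plus 3 SD, cut at about 15% in these data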;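 also: 0% = median of all compound wells on the plate and 100% = blocking peptide control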
NRP1-CendR mod = modulators of CendR peptide binding to human neuropilin-1; O14786; FAM-RPARPAR peptide binding to NRP-1, fluorescence polarization; inhibition, % at 25 µM; actives 0.85% (n = 360,000); AID 602438;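 active = inhibition or corrected inhibition above about 18%, plus a signal ratio from 0.5 to 1.5, limit read from the data, passing the limit was not always enough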
An asterisk follows results filed as active; nt = no result given; ! = not active in a repeat. Rows were chosen to be rich in hits. Some 1.3% of all compounds tested hit in one or more screens of this group.

SMILES	aDG glyco up	Tn7 DDE FP	DDE Tn6 FP inh	NRP1-CendR mod
COc1ccccc1CCn1cc(C#N)c(=O)[nH]c1=O	0	-4	4	12
O=S(=O)(NC1=NCCCCC1)c1ccc(Cl)cc1	0	5	0	6
C=C1CCN([C@@H](CC(C)C)C(=O)NCCCc2ccccc2)S(=O)(=O)c2ccccc21	0	5	-2	30*
Cc1nc(Nc2ccc(S(N)(=O)=O)cc2)oc1C	0	-5	6	26*
Cc1ccc(S(=O)(=O)N2CCC(=O)N([C@H](COCc3cccc(Cl)c3)C(C)C)CC2)cc1	0	-3	-1	-2
CN1\C(=C/C=C/C=C/C=[N+](C)C)C(C)(C)c2ccccc21	1	-11	31*	-261
CCN(CC)C(=O)CSc1nnc(-c2ccccn2)n1C	nt	1	6	nt
O=C1NC[C@H](CCCCN2C[C@H](Cc3ccc(O)cc3)N(Cc3ccccc3)C(=O)C2=O)N(CCc2ccccc2)C1=O	0	-3	4	17
CC1=CC(C)(C)NC(=S)N1c1ccc(N(C)C)cc1	0	7	-2	24*
CCN(CC)CCCCNc1ncc2cc(-c3cc(OC)cc(OC)c3)c(NC(=O)NC(C)(C)C)nc2n1	1	-7	-8	-2
C#CCCOC(=O)N1C2=NC(C(=O)OC)=C(C(=O)OC)[C@@H]3N(C)c4ccccc4[C@]23C[C@H]1CO	0	-2	1	26*
COc1ccc(C(=O)Cn2nnc(-c3ccccc3NC(=O)C3CC3)n2)cc1	1	-2	2	33*
COc1cc(OC)nc(NC(=O)COC(=O)c2cccc(Cl)c2)n1	0	4	-5	32*
CCOC(=O)[C@@H]1CSCCS(=O)(=O)N1C(=O)[C@H](CCSC)NC(=O)OC(C)(C)C	nt	0	-4	nt
CC(c1ccccc1)n1c(SCC(=O)Nc2ccccc2)n[nH]c1=O (configuration not stated)	0	2	3	-12
COc1ccc(S(=O)(=O)N2CCN(C)CC2)cn1	0	-8	3	22*
Cn1c(SCc2nc3ccccc3s2)nnc1-c1cccs1	0	-8	6	44*
Cc1ccc2nccc(C(=O)N3CCCC(Nc4ccc(F)cc4)C3)c2c1 (configuration not stated)	0	-2	-5	22*
CCCCOc1ccc(S(=O)(=O)N2CCN(C)CC2)cc1	0	11	3	26*
CC(=O)c1ccc(OCCCC(=O)NCc2nnc3ccccn23)cc1	0	1	-9	-3
CC(C(=O)NCC1CCCO1)N1C(=O)C2C3CC(C(Br)C3Br)C2C1=O (configuration not stated)	0	-2	4	19*
O=C(CCn1c(=O)c2cccn2c2cccnc21)NCc1cccc(Cl)c1	0	4	0	27*
CCOc1cc(C(c2c(O)nc(SC)[nH]c2=O)c2c(O)nc(SC)[nH]c2=O)ccc1O	0	9	-3	30*
Cc1cc(C(=O)NNc2cc(Cl)ccc2Cl)no1	0	2	1	7
Cc1ccc(OCCC(=O)OCC(=O)c2c(N)n(CC(C)C)c(=O)n(C)c2=O)cc1	1	-1	2	17*
SMILES	aDG glyco up	Tn7 DDE FP	DDE Tn6 FP inh	NRP1-CendR mod
c1ccc2c3c(c(CN4CCCCC4)cc2c1)COC3	0	3	3	0
CCOC(=O)c1c2c(n(Cc3ccccc3)c1C)C(=O)C(=O)c1ccccc1-2	-1	10	-4	32*
CC1(C)CC(=O)C=C(c2ccc(COC(=O)c3ccc(Br)cc3)cc2)C1=O	nt	-1	1	nt
CCOc1ccc(C(=O)Nc2nnc(SCC(=O)NCC3CCCO3)s2)cc1OCC (configuration not stated)	0	-5	4	21*
O=[N+]([O-])c1ccc(Cl)c2c1C1C=CCC1C(c1ccccn1)N2 (configuration not stated)	-1	-11	-8	28*
CN1C(=O)c2oc3ccccc3c(=O)c2C1c1ccccn1 (configuration not stated)	0	9	11	33*
Cc1c(CN2CCN(CC(C)(C)C)C(CCO)C2)[nH]c2ccccc12 (configuration not stated)	0	-1	1	0
C=C1CCN(C(C(=O)OC)C(C)C)S(=O)(=O)c2ccccc21 (configuration not stated)	0	2	1	6
O=C(CNC(=O)C12CC3CC(CC(C3)C1)C2)NC1=NCCS1	0	4	0	26*
CCOC(=O)C(C)Sc1nc(=O)n2ccccc2n1 (configuration not stated)	-1	-1	0	19*
CCOc1cc2c(cc1O)C(=NOC)CC1C2CCC2(C)C(O)CCC12 (configuration not stated)	0	7	-1	-13
CC(C)N1CC2=C(OC(N)=C(C#N)C2c2cccnc2)/C(=C/c2cccnc2)C1 (configuration not stated)	0	-1	-3	26*
CC(=O)Nc1ccccc1OCC(=O)NC(C)c1ccccc1 (configuration not stated)	0	1	1	0
Cc1cc2c(c(=O)o1)[C@@]1(C(=O)N(C)c3cccc(Br)c31)C1=C(CCCC1=O)O2	nt	8	-1	nt
Nn1c(SCC(=O)N2c3ccccc3Sc3ccc(Cl)cc32)nnc1-c1n[nH]c2c1CCC2	nt	4	-11	nt
CN(C)c1cccc(-c2ccnc(N3CCC(C(N)=O)CC3)n2)c1	nt	-1	9	nt
O=C(CSc1nccc(-c2ccc(Br)cc2)n1)NCCc1ccccc1	0	-2	1	28*
COc1ccc(/C=N/N=C2\CC3CCC2(C)C3(C)C)cc1O (configuration not stated)	0	5	-2	2
Cc1cccc(C)c1NC(=O)C1(C)CCC(=O)N1C1CCN(Cc2ccccc2)CC1 (configuration not stated)	0	4	-9	21*
O=C(CCS(=O)(=O)c1ccccc1)Nc1ccc(F)cc1Cl	nt	-3	4	nt
CCOc1ccc(CN2CCN(Cc3[nH]c4ccccc4c3C)CC2CCO)cc1 (configuration not stated)	2	0	3	38*

Bioassay records deposited in PubChem by several laboratories.
